Assay [1] is described as follows: Concentration for 50% cytotoxicity towards malignant cells expressed in HSG neoplastic cell line. Type of assay: functional. The following applies: Homo sapiens. The essentials:
(§1)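 Human oral squamous carcinoma HSC-2 and HSC-3 and submandibular gland carcinoma HSG cells were grown in DMEM with 10% heat-inactivated FBS. Near-confluent cells were exposed to various compound concentrations for 24 h. Viable cells were read by MTT (absorbance of stained lysate at 540). CC50 came from dose-response curves as the mean of duplicates.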

Assay [2] can be described thus: Concentration for 50% cytotoxicity towards nonmalignant cells expressed in HPLF normal periodontal ligament fibroblasts. Conditions: Homo sapiens.
Assay [3] in a line: Effect of compound on multidrug resistance in murine L-5178 cells at 40 ug/ml concentration; expressed as fluorescence activity ratio (treated/untreated cells). Format: functional, Mus musculus.
Assay [4] can be described thus: Concentration for 50% cytotoxicity towards nonmalignant cells expressed in HGF normal gingival fibroblasts. Conditions: Homo sapiens.
Assay [5] in a line: Concentration for 50% cytotoxicity towards malignant cells expressed in HSC-2 neoplastic cell line. Format: functional. Conditions: Homo sapiens. The essentials:
as §1

A further assay has as its system HSC-3. Description: Concentration for 50% cytotoxicity towards malignant cells expressed in HSC-3 neoplastic cell line. Format: functional. The following applies: Homo sapiens. Summed up: as §1
A short description of assay [6]: Effect of compound on multidrug resistance in colon320 neoplasm cells at 40 ug/ml concentration; expressed as fluorescence activity ratio (treated/untreated cells). Format: functional, Homo sapiens.
Assay [7] is described as follows: Concentration for 50% cytotoxicity towards nonmalignant cells expressed in HPC normal pulp cells. Conditions: Homo sapiens.
The next assay concerns HL-60. Description: Concentration for 50% cytotoxicity towards malignant cells expressed in HL-60 neoplastic cell line. Conditions: Homo sapiens. Format: functional. The essentials: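 Human promyelocytic leukaemia HL-60 cells were grown in RPMI1640 with 10% FBS and exposed to various compound concentrations for 24 h. Viable cell number was counted by trypan blue exclusion. CC50 was taken from dose-response curves, mean of duplicate determinations.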

A short description of assay [8]: Effect of compound on multidrug resistance in colon320 neoplasm cells at 4 ug/ml concentration; expressed as fluorescence activity ratio (treated/untreated cells). Format: functional, Homo sapiens.
A short description of assay [9]: Selectivity index of compound towards human malignant cell lines. Type of assay: functional.
The nature of assay [10]: Effect of compound on multidrug resistance in murine L-5178 cells at 4 ug/ml concentration; expressed as fluorescence activity ratio (treated/untreated cells). Type of assay: functional, Mus musculus.

A value given as a limit tells only on which side of the number the result lay.

As usually defined, the CC50 is the concentration at which the toxic effect on the cells reaches its halfway point.

In the case of `COc1ccc(/C=C2\CC/C(=C\c3ccc([N+](=O)[O-])cc3)C2=O)cc1`, the cytotoxic concentration (CC50) is above 400 µM in assay [1]; above 400 µM in assay [2]; above 400 µM in [4]; 63 µM in [5]; above 400 µM with HSC-3; above 400 µM in [7]. This compound also yielded a CC50 in the assay on HL-60 above 400 µM. Also, the Effect in assay [3] amounted to 0.69; in assay [6], 0.37; in assay [8] it was 0.63; in assay [10], 0.59. In assay [9], this compound had an SI of around 1.3.
As for `O=C1/C(=C/c2ccc([N+](=O)[O-])cc2)CCC/C1=C\c1ccc2c(c1)OCO2`, the CC50 in assay [1] was above 400 µM; in [2], 330 µM; in assay [4], above 400 µM; in assay [5], 308 µM; in the assay with HSC-3 it was 189 µM; in [7] it was 391 µM. This compound also returned a cytotoxic concentration (CC50) in the assay with HL-60 above 400 µM. Besides, the Effect amounted to 1.23 in [3], 0.59 in assay [6], 0.67 in assay [8] and 0.91 in [10]. The SI in assay [9] was around 1.2.
Consider `COc1cc(/C=C2/C(=O)/C(=C/c3ccc([N+](=O)[O-])cc3)c3ccccc32)cc(OC)c1OC`, for which the CC50 in assay [1] was above 400 µM; in assay [2], above 400 µM; in assay [4], 89 µM; in [5], 221 µM; in the assay with HSC-3, above 400 µM; in assay [7] it was 153 µM. Besides, the cytotoxic concentration (CC50) in the assay with HL-60 came out at 318 µM. The compound further came in with an SI in [9] of around 0.6.
Consider `COc1cc(/C=C2\Cc3ccccc3/C(=C\c3ccc([N+](=O)[O-])cc3)C2=O)ccc1O`, for which the CC50 is 5.8 µM in assay [1]; 21 µM in [2]; 33 µM in assay [4]; 1.45 µM in assay [5]; 3.8 µM with HSC-3; 83 µM in assay [7]. This compound also showed a 50% cytotoxic concentration (CC50) in the assay on HL-60 of 0.95 µM. Further, the Effect in [3] was determined as 123; in [6], 6.2; in [8], 3.38; in [10], 51.8. Moreover, the SI in [9] worked out at 15.
Consider `COc1ccc(/C=C2\CCC/C(=C\c3ccc([N+](=O)[O-])cc3)C2=O)cc1OC`, for which the 50% cytotoxic concentration (CC50) in [1] worked out at 13 µM; in assay [2], 95 µM; in assay [4], 53 µM; in [5], 2.3 µM; with HSC-3 it was 4.4 µM; in assay [7], 82 µM. This compound showed a 50% cytotoxic concentration (CC50) with HL-60 of 4.3 µM. The Effect in assay [3] stood at 47.3; in assay [6], 4.62; in assay [8], 6.12; in [10] it was 20.4. This compound also showed an SI in assay [9] of 13.
Take `COc1cc(/C=C2\Cc3ccccc3/C(=C\c3ccc([N+](=O)[O-])cc3)C2=O)cc(OC)c1OC`: the CC50 in assay [1] is 3 µM; in assay [2], above 400 µM; in [4] it was above 400 µM; in assay [5], 0.55 µM; in the assay on HSC-3, 2.9 µM; in assay [7], above 400 µM. In addition, in the assay with HL-60, the midpoint of cytotoxicity, the CC50, lay at 0.55 µM. The Effect in assay [3] was 120; in assay [6], 13; in [8], 10.9; in [10], 134. Besides, the SI in assay [9] is above 229.
As to `COc1cc(/C=C2\CC/C(=C\c3ccc([N+](=O)[O-])cc3)C2=O)cc(OC)c1OC`, the 50% cytotoxic concentration (CC50) (in assay [1]; in [2]; in assay [4]; in assay [5]; with HSC-3; in assay [7]) was above 400 µM throughout. For the same compound, the CC50 in the assay on HL-60 is above 400 µM. Also, the Effect in [3] was found to be 6.62; in assay [6], 1.28; in assay [8], 1.96; in [10] it was 3.06. In [9], this compound showed an SI of around 1.
Turning to `COc1cc(/C=C2\CCC/C(=C\c3ccc([N+](=O)[O-])cc3)C2=O)cc(OC)c1OC`, the CC50 was found to be 8.3 µM in assay [1]; 378 µM in [2]; 336 µM in [4]; 0.76 µM in [5]; 4.7 µM with HSC-3; 347 µM in [7]. The same compound yielded a CC50 in the assay on HL-60 of 1.1 µM. Also, the Effect in assay [3] stood at 75.1; in assay [6], 4.38; in assay [8] it was 7.43; in assay [10], 15.6. In assay [9], the SI is 95.
In the case of `COc1cccc2c1C(=O)c1c(O)c3c(c(O)c1C2=O)C[C@@](O)(C(=O)CO)C[C@@H]3O[C@H]1C[C@H](N)[C@H](O)[C@H](C)O1` [DOXORUBICIN], the CC50 is 1.9 µM in assay [1]; above 400 µM in assay [2]; 233 µM in assay [4]; 0.68 µM in assay [5]; 2.9 µM in the assay on HSC-3; 414 µM in [7]. Further, in the assay on HL-60, it took 0.47 µM to reach half-maximal cytotoxicity (CC50). The same compound had an SI in [9] above 235.
`O=C1/C(=C/c2ccc(O)cc2)Cc2ccccc2/C1=C\c1ccc([N+](=O)[O-])cc1`: the CC50 amounted to 11 µM in assay [1]; 75 µM in assay [2]; 85 µM in assay [4]; 5.2 µM in [5]; 14 µM in the assay with HSC-3; 113 µM in assay [7]. In the assay on HL-60, this compound yielded a CC50 of 2.5 µM. The Effect is reported as 39.3 in assay [3], 11.7 in assay [6], 1.99 in assay [8] and 135 in assay [10]. In assay [9], this compound displayed an SI of 12.
For `COc1cc(/C=C2\CCC/C(=C\c3ccc([N+](=O)[O-])cc3)C2=O)ccc1O`, the CC50 in assay [1] is 11 µM; in assay [2] it was 171 µM; in assay [4] it was 165 µM; in [5] it was 2.8 µM; in the assay with HSC-3, 5.2 µM; in assay [7] it was above 400 µM. Besides, the CC50 in the assay on HL-60 was 3.4 µM. The Effect is on record as 0.83 in assay [3], 1.13 in assay [6], 1.98 in [8] and 1.5 in assay [10]. The SI in assay [9] is above 44.
In the case of `O=C1/C(=C/c2ccc(O)cc2)CCC/C1=C\c1ccc([N+](=O)[O-])cc1`, the CC50 in assay [1] was above 400 µM; in [2] it was above 400 µM; in assay [4] it was above 400 µM; in assay [5] it was 8.1 µM; in the assay with HSC-3, 13 µM; in assay [7], above 400 µM. In the assay with HL-60, this compound registered a cytotoxic concentration (CC50) of 4.4 µM. The Effect in [3] was determined as 0.97; in assay [6], 0.6; in assay [8], 1.15; in assay [10] it was 0.94. This compound also registered an SI in assay [9] of around 3.8.
For `COc1ccc(/C=C2\Cc3ccccc3/C(=C\c3ccc([N+](=O)[O-])cc3)C2=O)cc1`, the CC50 in assay [1] is 47 µM; in [2], above 400 µM; in assay [4] it was above 400 µM; in assay [5], 11 µM; with HSC-3, 32 µM; in assay [7], above 400 µM. The compound also displayed a CC50 with HL-60 of 4.4 µM. Also, the Effect came to 7.68 in assay [3], 4.3 in assay [6], 2.22 in [8] and 4.36 in assay [10]. The SI in assay [9] is above 17.
Consider `COc1ccc(/C=C2\CCC/C(=C\c3ccc([N+](=O)[O-])cc3)C2=O)cc1`, for which the CC50 (in [1]; in [2]; in assay [4]; in assay [5]; in the assay with HSC-3; in assay [7]) was above 400 µM in each case. The compound also displayed a CC50 in the assay on HL-60 above 400 µM. In addition, the Effect is recorded as 0.82 in [3], 0.58 in assay [6], 0.5 in assay [8] and 0.76 in assay [10]. In addition, the SI in assay [9] was around 1.
On to `O=C1/C(=C/c2ccc(Cl)cc2)CCC/C1=C\c1ccc([N+](=O)[O-])cc1`, for which the half-maximal cytotoxic concentration (CC50) is 15 µM in [1]; 332 µM in assay [2]; 191 µM in assay [4]; 1.5 µM in assay [5]; 4.6 µM in the assay with HSC-3; 345 µM in [7]. In the assay with HL-60, this compound came in with a CC50 of 4.1 µM. The Effect was found to be 0.94 in assay [3], 0.53 in assay [6], 0.6 in [8] and 1.16 in [10]. For the same compound, the SI in assay [9] was 46.
Regarding `O=C1/C(=C/c2ccc3c(c2)OCO3)Cc2ccccc2/C1=C\c1ccc([N+](=O)[O-])cc1`, the cytotoxic concentration (CC50) in assay [1] was 5 µM; in assay [2], above 400 µM; in assay [4] it was above 400 µM; in assay [5], 2.6 µM; in the assay with HSC-3 it was 7.6 µM; in assay [7] it was above 400 µM. Moreover, in the assay on HL-60, the CC50 is 2.2 µM. The Effect in assay [3] was 3.87; in [6], 2.27; in [8], 1.95; in assay [10], 3.27. The same compound showed an SI in [9] above 92.

(Values after ChEMBL document CHEMBL1141909, “3-Arylidene-1-(4-nitrophenylmethylene)-3,4-dihydro-1H-naphthalen-2-ones and related compounds displaying selective toxicity and reversal of multidrug resistance in neoplastic cells” (2005).)
